The values below come from ChEMBL document CHEMBL1921703 (Eur J Med Chem, 2011).

SMILES strings stand for the structures.

Data set [1] deals with Brain. The data set is described as follows: Prodrug conversion in mouse brain homogenate assessed as naproxen release at 250 uM/mL by HPLC analysis. It is filed as ADME, tissue-based. The note with it: in vitro, TDE = time-dependent effect. The essentials:
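Prodrugs were incubated at 37 °C for up to 90 min in mouse brain homogenate (1:5 w/v in pH 7.4 phosphate buffer). […] Peak areas were normalised to the reference prodrug peak at 15 min, SD n = 3.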

Data set [2] in a line: Chemical stability of the compound in phosphate buffer at pH 7.4 assessed as half life at 250 umol/mL by HPLC analysis. The data set is classed as physicochemical. An outline of the steps: (§1)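 Each compound, added as methanol stock, was incubated in phosphate buffer at pH 2.5, 5.0, 7.4 or 8.0 (1:4 v/v) at 37 °C. Samples were taken at 0, 1, 3, 6, 12 and 24 h. Remaining ester was measured by HPLC-UV at 238 nm on C18 with methanol-water 80:20. The pseudo-first-order rate constant came from linear regression of ln(peak area) against time, and half-life followed from it.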

Data set [3] deals with Brain. The data set is described as follows: AUC (0 to t) in Kunming mouse brain at dose equivalent to 10 mg/kg, iv of naproxen administered as single dose. Set-up: dose 10 mg/kg, route intravenous. It is filed as ADME, organism-based. The note with it: in vivo.
The nature of data set [4]: Chemical stability of the compound in phosphate buffer at pH 8.0 assessed as half life at 250 umol/mL by HPLC analysis. The data set is classed as physicochemical. The essentials: as §1
The subject of another data set is Liver. Put plainly: Drug uptake in Kunming mouse liver assessed as naproxen level at dose equivalent to 10 mg/kg, iv of naproxen administered as single dose measured by HPLC analysis. The data set is classed as ADME, organism-based. Set-up: dose 10 mg/kg, route intravenous. The note with it: in vivo.
Data set [5] in a line: Chemical stability of the compound in phosphate buffer at pH 5 assessed as half life at 250 umol/mL by HPLC analysis. It is filed as physicochemical. The essentials: as §1
Data set [6] can be described thus: Chemical stability of the compound in phosphate buffer at pH 8.0 assessed as first order rate constant of compound disappearance at 250 umol/mL by HPLC analysis. The data set is classed as physicochemical. The essentials:
as §1

The subject of data set [7] is Plasma. Put plainly: AUC (0 to t) in Kunming mouse plasma at dose equivalent to 10 mg/kg, iv of naproxen administered as single dose. It is filed as ADME, organism-based. Set-up: dose 10 mg/kg, route intravenous. The note with it: in vivo.
Data set [8] can be described thus: Chemical stability of the compound in phosphate buffer at pH 5 assessed as first order rate constant of compound disappearance at 250 umol/mL by HPLC analysis. The data set is classed as physicochemical. An outline of the steps: as §1
Data set [9] in a line: Chemical stability of the compound in phosphate buffer at pH 2.5 assessed as first order rate constant of compound disappearance at 250 umol/mL by HPLC analysis. The data set is classed as physicochemical. An outline of the steps: as §1
Another data set has as its system Heart. The data set is described as follows: Drug uptake in Kunming mouse heart assessed as naproxen level at dose equivalent to 10 mg/kg, iv of naproxen administered as single dose measured by HPLC analysis. It is filed as ADME, organism-based. Set-up: dose 10 mg/kg, route intravenous. The conditions noted are these: in vivo.
Data set [10] in a line: Metabolic stability in mouse plasma assessed as half life at 250 umol/mL by HPLC analysis. It is filed as ADME, cell-free. An outline of the steps: (§2)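 Mouse plasma, diluted with two volumes of water, or brain homogenate (1:5 w/v in cold pH 7.4 phosphate buffer) was spiked with methanol stock (1:4 v/v) and incubated at 37 °C. Aliquots taken at 0–90 min were quenched with acetonitrile and centrifuged. Remaining prodrug was measured by HPLC-UV at 238 nm. Rate constant came from ln(peak area) regression against time, and half-life followed from it.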

The nature of data set [11]: Chemical stability of the compound in phosphate buffer at pH 7.4 assessed as first order rate constant of compound disappearance at 250 umol/mL by HPLC analysis. The data set is classed as physicochemical. The essentials: as §1
The test system of the next data set is Kidney. Put plainly: Drug uptake in Kunming mouse kidney assessed as naproxen level at dose equivalent to 10 mg/kg, iv of naproxen administered as single dose measured by HPLC analysis. It is filed as ADME, organism-based. Set-up: dose 10 mg/kg, route intravenous. The conditions noted are these: in vivo.
For a further data set, the system named is Muscle tissue. Put plainly: Drug uptake in Kunming mouse muscle assessed as naproxen level at dose equivalent to 10 mg/kg, iv of naproxen administered as single dose measured by HPLC analysis. The data set is classed as ADME, organism-based. Set-up: dose 10 mg/kg, route intravenous. The note with it: in vivo.
Data set [12] relates to Plasma. The data set is described as follows: Metabolic stability in mouse plasma assessed as first order rate constant of compound disappearance at 250 umol/mL by HPLC analysis. The data set is classed as ADME, cell-free. An outline of the steps: as §2
Data set [13] can be described thus: Chemical stability of the compound in phosphate buffer at pH 2.5 assessed as half life at 250 umol/mL by HPLC analysis. The data set is classed as physicochemical. The essentials: as §1
The nature of data set [14]: Metabolic stability in mouse brain homogenate assessed as half life at 250 umol/mL by HPLC analysis. The data set is classed as ADME, tissue-based. The essentials:
as §2

Data set [15] deals with Brain. The data set is described as follows: Metabolic stability in mouse brain homogenate assessed as first order rate constant of compound disappearance at 250 umol/mL by HPLC analysis. It is filed as ADME, tissue-based. The essentials:
as §2

Data set [16] relates to Plasma. The data set is described as follows: Prodrug conversion in Kunming mouse plasma assessed as compound hydrolysis to naproxen at dose equivalent to 10 mg/kg, iv of naproxen measured by HPLC analysis. Set-up: dose 10 mg/kg, route intravenous. It is filed as ADME, organism-based. The conditions noted are these: in vivo.
A short description of data set [17]: in vivo. The conditions noted are these: Kunming, mouse, brain, iv, 10 mg/kg.
Data set [18] in a line: in vivo. The conditions noted are these: Kunming, mouse, brain, iv, 10 mg/kg. The source holds these as a separate data set.
The nature of data set [19]: in vivo. The conditions noted are these: Kunming, mouse, brain, iv, 10 mg/kg. The source holds these as a separate data set.

Turning to `COc1ccc2cc([C@H](C)C(=O)OC[C@H]3O[C@H](O)[C@H](O)[C@@H](O)[C@@H]3O)ccc2c1`, the Drug metabolism result was “tde” in the data set on Brain [1] and “Active” in the data set on Plasma [16]. Moreover, the half-life at 250 umol/mL was 114 h in data set [2]; 23.8 h in data set [4]; 107 h in data set [5]; 1.48 h in data set [10]; 53.3 h in data set [13]; 1.68 h in data set [14]. Further, the figures for the AUCt in the data set on Brain [3] and in the data set on Plasma [7] were 3930.87 µg·min/g and 10353.27 µg/min/mL, respectively. Besides, the Drug uptake result in the data set with Liver, in the data set on Heart, in the data set on Kidney and in the data set on Muscle tissue was “Active” in each case. Further, the Activity came to 2.91 ×10⁻² /hr in data set [6]; 0.645 ×10⁻² /hr in [8]; 1.3 ×10⁻² /hr in data set [9]; 0.607 ×10⁻² /hr in data set [11]; 0.782 ×10⁻² /min in the data set on Plasma [12]; 0.683 ×10⁻² /min in the data set with Brain [15].
Regarding `COc1ccc2cc([C@H](C)C(=O)OCC/C(SSCc3ccccc3)=C(\C)N(C)C=O)ccc2c1`, the results for the Drug metabolism entry in the data set with Brain [1] and in the data set with Plasma [16] were “tde” and “Active”, respectively. Besides, the half-life at 250 umol/mL in [2] was 62.4 h; in [4], 33.8 h; in data set [5], 24.7 h; in [10], 0.987 h; in data set [13], 13.7 h; in data set [14], 0.418 h. Also, the AUCt in the data set with Brain [3] was found to be 3307.75 µg·min/g; in the data set on Plasma [7] it was 8834.7 µg/min/mL. The Drug uptake result in the data set on Liver, with Heart, in the data set on Kidney and with Muscle tissue was “Active” each time. The Activity in data set [6] amounted to 2.05 ×10⁻² /hr; in [8], 2.81 ×10⁻² /hr; in [9], 5.05 ×10⁻² /hr; in [11] it was 1.11 ×10⁻² /hr; in the data set with Plasma [12] it was 1.17 ×10⁻² /min; with Brain [15], 2.76 ×10⁻² /min.
As to `COc1ccc2cc([C@H](C)C(=O)OCC/C(SSCc3ccccc3)=C(\C)N(C=O)CC(=O)OC[C@H]3O[C@H](O)[C@H](O)[C@@H](O)[C@@H]3O)ccc2c1`, the Drug metabolism entry in the data set on Brain [1] was “tde”; with Plasma [16], “Active”. The half-life at 250 umol/mL in data set [2] was 30.1 h; in data set [4], 19.5 h; in data set [5] it was 24.1 h; in data set [10], 0.755 h; in [13], 20.4 h; in [14] it was 0.312 h. Further, the values for the AUCt in the data set with Brain [3] and in the data set on Plasma [7] were 5669.45 µg·min/g and 13348.87 µg/min/mL, respectively. For the same molecule, the Drug uptake result in the data set on Liver, in the data set on Heart, in the data set with Kidney and in the data set with Muscle tissue was “Active” in each case. Further, the Activity in data set [6] amounted to 3.56 ×10⁻² /hr; in [8], 2.87 ×10⁻² /hr; in data set [9], 3.39 ×10⁻² /hr; in data set [11], 2.3 ×10⁻² /hr; in the data set with Plasma [12], 1.53 ×10⁻² /min; with Brain [15], 3.71 ×10⁻² /min.
For the molecule `COc1ccc2cc([C@H](C)C(=O)OCC/C(SSC(C)C)=C(\C)N(C=O)CC(=O)OC[C@H]3O[C@H](O)[C@H](O)[C@@H](O)[C@@H]3O)ccc2c1`, the Drug metabolism result in the data set on Brain [1] is “tde”; with Plasma [16], “Active”. Also, the half-life at 250 umol/mL in [2] was 51 h; in data set [4], 28.6 h; in [5], 34 h; in data set [10], 0.792 h; in data set [13] it was 21.7 h; in data set [14], 0.343 h. The AUCt in the data set on Brain [3] is 6140.77 µg·min/g; in the data set with Plasma [7] it was 16185.44 µg/min/mL. Besides, the Drug uptake entry in the data set on Liver, in the data set with Heart, in the data set with Kidney and in the data set with Muscle tissue was “Active” throughout. Further, the Activity in data set [6] amounted to 2.42 ×10⁻² /hr; in data set [8] it was 2.04 ×10⁻² /hr; in [9], 3.19 ×10⁻² /hr; in [11], 1.36 ×10⁻² /hr; in the data set with Plasma [12], 1.46 ×10⁻² /min; in the data set with Brain [15] it was 3.37 ×10⁻² /min.
Turning to `CCSS/C(CCOC(=O)[C@@H](C)c1ccc2cc(OC)ccc2c1)=C(/C)N(C=O)CC(=O)OC[C@H]1O[C@H](O)[C@H](O)[C@@H](O)[C@@H]1O`, the Drug metabolism result in the data set on Brain [1] is on record as “tde”; in the data set on Plasma [16], “Active”. The half-life at 250 umol/mL is 27.2 h in [2]; 25 h in data set [4]; 23.5 h in data set [5]; 0.657 h in data set [10]; 16 h in data set [13]; 0.243 h in data set [14]. Also, the AUCt in the data set with Brain [3] worked out at 4716.88 µg·min/g; in the data set with Plasma [7] it was 12914.16 µg/min/mL. For the same molecule, the Drug uptake result in the data set on Liver, in the data set on Heart, in the data set on Kidney and with Muscle tissue was “Active” each time. The Activity in [6] is 2.77 ×10⁻² /hr; in [8] it was 2.95 ×10⁻² /hr; in data set [9], 4.34 ×10⁻² /hr; in data set [11] it was 2.55 ×10⁻² /hr; in the data set with Plasma [12], 1.77 ×10⁻² /min; with Brain [15], 4.74 ×10⁻² /min.
`COc1ccc2cc([C@H](C)C(=O)O)ccc2c1` [NAPROXEN] displayed a Cmax in the data set “in vivo [17]” of 17100 ng/g. This molecule showed an MRT in “in vivo [18]” of 1.41 h. For the same molecule, the AUCt in the data set with Plasma [7] is 3812.35 µg/min/mL. In “in vivo [19]”, the Tmax is 0.75 h.

For orientation: half-life means the time in which the quantity being followed falls by half. Broadly, the Cmax is the peak of the concentration-time curve. What is called MRT is a mean duration of stay, worked out from the concentration-time curve. The term Tmax denotes the time from dosing to the highest level.
